Data taken from article PMC4493932 (MedChemComm, 2013).
Read-outs that look alike come from different tables or passages of the source. Marks after values point to notes of the source that are not given here. One block for each molecule: values may come before it.

Legend:
[1] = system: P2Y6R; settings: cited from earlier work; for EC50: read-out: P2Y6R agonist EC50
[2] = target: P2Y6R expressed on 1321N1 astrocytoma cells (Homo sapiens, UniProt Q15077); test: Flow cytometry; format: cell-based; settings: for Inhibition of fluorescent binding of 16 to 1321N1-P2Y6R cells: 30 min pre-incubation, then 16 for 2 min, FCM
P2Y6R expressed on 1321N1 astrocytoma cells, sequence (Q15077 whole entry): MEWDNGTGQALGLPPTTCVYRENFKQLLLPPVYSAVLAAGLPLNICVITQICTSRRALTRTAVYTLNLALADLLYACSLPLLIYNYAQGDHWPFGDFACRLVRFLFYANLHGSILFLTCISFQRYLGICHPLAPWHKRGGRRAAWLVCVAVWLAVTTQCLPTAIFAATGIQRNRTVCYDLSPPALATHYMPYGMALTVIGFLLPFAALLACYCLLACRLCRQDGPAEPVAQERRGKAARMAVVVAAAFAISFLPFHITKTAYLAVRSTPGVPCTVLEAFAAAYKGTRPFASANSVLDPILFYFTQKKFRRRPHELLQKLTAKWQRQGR
In short: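 1321N1 human astrocytoma cells stably expressing human P2Y6R were pre-incubated 30 min with known P2Y6R ligands. Cells were then exposed for 2 min to an Alexa Fluor 488-conjugated nucleotide agonist, and labeling was read by flow cytometry. Fluorescence was converted to MESF. Nonspecific binding was defined with 100 μM UDP, and autofluorescence came from receptor-expressing cells without probe.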

[3] = target: P2Y6R-expressing 1321N1 astrocytoma cells (Homo sapiens, UniProt Q15077); test: Fluorescence/confocal microscopy of P2Y6R-expressing 1321N1 astrocytoma cells; format: cell-based; settings: for Inhibition of fluorescent labeling by 16 (micrographs): 500 nM, 30 min preincubation at 37 °C, 16 500 nM, 60 min
P2Y6R-expressing 1321N1 astrocytoma cells, sequence (Q15077 whole entry): as above
In short: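 Stably P2Y6R-expressing 1321N1 astrocytoma cells were exposed to an Alexa Fluor 488-conjugated nucleotide agonist (500 nM, 60 min, 37 °C), with or without a known P2Y6R agonist or a diisothiocyanate antagonist. Green fluorescence was imaged on a fluorescence microscope (excitation 495 nm, emission 519 nm).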

[4] = target: human (h) P2Y6R (Homo sapiens, UniProt Q15077); test: PLC activation in 1321N1 human astrocytoma cells stably expressing the hP2Y6R; format: cell-based
human (h) P2Y6R, sequence (Q15077 whole entry): as above
In short: (§1)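 Agonist-induced phospholipase C activation in 1321N1 human astrocytoma cells stably expressing recombinant human P2Y6, P2Y2 or P2Y4 receptor. EC50 values are given as mean ± SEM. Efficacy is expressed as percent of the maximal activation by a full agonist at 10 μM. Subtype selectivity is taken as the ratio of EC50 values.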

[5] = target: hP2Y4R (Homo sapiens, UniProt P51582); test: PLC activation in 1321N1 cells stably expressing the hP2Y4R; format: cell-based; settings: percent of maximal activation by full agonist at 10 μM
hP2Y4R, sequence (P51582 whole entry): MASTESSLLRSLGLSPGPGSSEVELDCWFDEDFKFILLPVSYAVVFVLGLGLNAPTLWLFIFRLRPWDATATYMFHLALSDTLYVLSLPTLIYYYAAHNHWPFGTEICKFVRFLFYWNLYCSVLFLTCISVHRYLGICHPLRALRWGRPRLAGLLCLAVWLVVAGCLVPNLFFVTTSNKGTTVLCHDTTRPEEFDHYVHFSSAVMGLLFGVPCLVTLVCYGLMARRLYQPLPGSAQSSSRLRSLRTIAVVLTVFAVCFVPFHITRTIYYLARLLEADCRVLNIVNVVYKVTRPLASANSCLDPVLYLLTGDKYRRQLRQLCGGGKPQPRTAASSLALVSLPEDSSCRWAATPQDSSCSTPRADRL
In short: as §1

[6] = target: hP2Y2R (Homo sapiens, UniProt P41231); test: PLC activation in 1321N1 cells stably expressing the hP2Y2R; format: cell-based; settings: for EC50: read-out: Potency, EC50, P2Y2, 1321N1 astrocytoma cells expressing recombinant hP2Y2, mean ± SEM, NE = no effect
hP2Y2R, sequence (P41231 whole entry): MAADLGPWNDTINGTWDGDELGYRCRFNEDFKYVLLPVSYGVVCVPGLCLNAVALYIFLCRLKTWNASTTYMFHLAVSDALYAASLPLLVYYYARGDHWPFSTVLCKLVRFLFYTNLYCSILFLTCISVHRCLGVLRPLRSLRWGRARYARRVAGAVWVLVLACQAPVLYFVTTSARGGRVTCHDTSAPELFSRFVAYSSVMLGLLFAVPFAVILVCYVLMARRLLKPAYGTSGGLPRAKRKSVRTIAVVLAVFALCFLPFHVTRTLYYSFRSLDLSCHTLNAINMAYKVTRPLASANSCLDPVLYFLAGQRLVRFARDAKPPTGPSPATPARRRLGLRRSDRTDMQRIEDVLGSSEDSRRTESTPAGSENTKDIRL
In short: as §1

[7] = target: hP2Y1R (Homo sapiens, UniProt P47900); test: Labeling of 1321N1 cells expressing the hP2Y1R; format: cell-based; settings: data not shown
hP2Y1R, sequence (P47900 whole entry): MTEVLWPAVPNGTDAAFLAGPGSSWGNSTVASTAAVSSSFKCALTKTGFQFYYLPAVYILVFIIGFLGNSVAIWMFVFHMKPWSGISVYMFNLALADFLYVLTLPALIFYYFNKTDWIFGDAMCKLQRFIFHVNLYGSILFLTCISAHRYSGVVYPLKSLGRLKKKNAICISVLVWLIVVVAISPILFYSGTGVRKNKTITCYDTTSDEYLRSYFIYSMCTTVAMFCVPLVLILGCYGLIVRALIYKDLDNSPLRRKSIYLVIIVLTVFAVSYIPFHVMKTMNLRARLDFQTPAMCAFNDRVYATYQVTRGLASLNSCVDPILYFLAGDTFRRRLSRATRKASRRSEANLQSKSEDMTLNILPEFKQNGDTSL

[8] = system: control 1321N1 astrocytoma cells; test: FCM labeling of control 1321N1 astrocytoma cells; format: cell-based, human; settings: 60 min incubation
In short: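 Whole-cell flow cytometry labelling with the Alexa Fluor 488-tagged test compound, 400 nM. Autofluorescence came from cells without the probe. Nonspecific binding was taken in the presence of 100 μM UDP, and specific binding is total minus nonspecific. Fluorescence was converted to molecules of equivalent soluble fluorochrome (MESF). Histograms are from one of three independent experiments.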

[9] = target: T1, hP2Y14R (Homo sapiens, UniProt Q15391); format: cell-based; settings: concentrations up to 10 μM; C6 rat glioma cells
T1 sequence (Q15391 1-338): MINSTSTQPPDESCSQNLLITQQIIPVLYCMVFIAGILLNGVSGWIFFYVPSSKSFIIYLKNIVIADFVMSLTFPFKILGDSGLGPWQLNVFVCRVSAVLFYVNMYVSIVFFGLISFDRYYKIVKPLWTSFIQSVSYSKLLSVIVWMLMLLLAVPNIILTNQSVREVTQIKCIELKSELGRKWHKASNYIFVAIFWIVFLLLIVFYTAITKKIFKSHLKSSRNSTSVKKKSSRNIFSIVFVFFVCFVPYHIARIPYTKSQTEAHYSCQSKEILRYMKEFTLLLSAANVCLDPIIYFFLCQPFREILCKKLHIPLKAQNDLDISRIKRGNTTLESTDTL

[10] = system: 1321N1 astrocytoma cells not expressing a P2YR; test: Fluorescence microscopy of 1321N1 astrocytoma cells not expressing a P2YR; format: cell-based, human; settings: incubated with 16
In short: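 Confocal microscopy of 1321N1 astrocytoma cells incubated with the fluorescent test compound at 2 μM (figure panels give 1 μM) for 60 min at 37 °C. Cell-associated fluorescence was compared with receptor-expressing cells and with cells without the probe.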

Inhibition of fluorescent binding of 16 to 1321N1-P2Y6R cells ([2]; 10 μM): significant reduction of labeling
Molecule: O=c1ccn([C@@H]2O[C@H](COP(=O)(O)OP(=O)(O)O)[C@@H](O)[C@H]2O)c(=O)[nH]1 [Compound 1, Uridine 5′-diphosphate]
EC50 ([1]; endogenous agonist): 300 nM

Molecule: O=C(Cn1c(=O)ccn([C@@H]2O[C@H](COP(=O)(O)OP(=O)(O)O)[C@@H](O)[C@H]2O)c1=O)c1ccccc1 [Compound 2, 3-phenacyl-UDP]
EC50 [1]: 70 nM

Molecule: O=c1[nH]/c(=N\OCc2ccccc2)ccn1[C@@H]1O[C@H](COP(=O)(O)OP(=O)(O)O)[C@@H](O)[C@H]1O [Compound 6, N^4-benzyloxy-CDP]
P2Y6R selectivity vs. P2Y2R [1]: 82 fold | P2Y6R selectivity vs. P2Y4R [1]: 44 fold

Inhibition of fluorescent binding of 16 to 1321N1-P2Y6R cells ([2]; 0.5 μM): significant reduction of labeling | Inhibition of fluorescent labeling by 16 (micrographs) [3]: inhibit fluorescent labeling
Molecule: CO/N=c1/ccn([C@@H]2O[C@H](COP(=O)(O)OP(=O)(O)OP(=O)(O)OC[C@H]3O[C@@H](n4ccc(=O)[nH]c4=O)[C@H](O)[C@@H]3O)[C@@H](O)[C@H]2O)c(=O)[nH]1 [Compound 8, P^1-(Uridine 5′-)-P^4-(N^4-methoxycytidine 5′-) triphosphate]

Selectivity toward the P2Y6R in comparison to the P2Y4R ([4]; ratio of EC50 values): > 260 fold
Molecule: O=c1[nH]/c(=N\OCc2cccc(Br)c2)ccn1[C@@H]1O[C@H](COP(=O)(O)OP(=O)(O)O)[C@@H](O)[C@H]1O [Compound 10]

% activation, P2Y4 [5]: <50% ^c | EC50 [6]: > 10 µM
Molecule: O=c1[nH]/c(=N\OCc2ccc(I)cc2)ccn1[C@@H]1O[C@H](COP(=O)(O)OP(=O)(O)O)[C@@H](O)[C@H]1O [Compound 13]

Molecule: CO/N=c1/ccn([C@@H]2O[C@H](COP(=O)(O)OP(=O)(O)OP(=O)(O)Oc3ccc4ccccc4c3)[C@@H](O)[C@H]2O)c(=O)[nH]1 [Compound 20]
% activation, P2Y4 [5]: <50% ^c

% activation, P2Y4 [5]: <50% ^c | % activation, P2Y2 ([6]; percent of maximal activation by full agonist at 10 μM): <50% ^c
Molecule: C#CCCOP(=O)(O)OP(=O)(O)OP(=O)(O)OC[C@H]1O[C@@H](n2cc/c(=N/OCc3ccccc3)[nH]c2=O)[C@H](O)[C@@H]1O [Compound 22]

% activation, P2Y4 [5]: <50% ^c | Potency, EC50, P2Y6 ([4]; 1321N1 astrocytoma cells expressing recombinant hP2Y6, mean ± SEM): nearly inactive | EC50 [6]: > 10 µM
Molecule: C#CCCCOP(=O)(O)OP(=O)(O)OP(=O)(O)OC[C@H]1O[C@@H](n2cc/c(=N/OCc3ccccc3)[nH]c2=O)[C@H](O)[C@@H]1O [Compound 23]

Molecule: S=C=Nc1cccc(NC(=S)NCCCCNC(=S)Nc2cccc(N=C=S)c2)c1 [MRS2578]
Inhibition of fluorescent binding of 16 to 1321N1-P2Y6R cells ([2]; 1 μM): significant reduction of labeling | Inhibition of fluorescent labeling by 16 (micrographs) [3]: inhibit fluorescent labeling

% activation, P2Y4 [5]: <50% ^c | Specific labeling of 1321N1 cells expressing the hP2Y1R [7]: no specific labeling | Activation of the hP2Y14R [9]: did not activate | Selectivity toward the P2Y6R in comparison to the P2Y2R ([4]; ratio of EC50 values): 280 fold | Selectivity toward the P2Y6R in comparison to the P2Y4R ([4]; ratio of EC50 values): > 1100 fold | EC50 ([4]; read-out: Potency, EC50, P2Y6, 1321N1 astrocytoma cells expressing recombinant hP2Y6, mean ± SEM): 9 ± 1.9 nM | P2Y6R potency gain over immediate precursor 15 ([4]; vs 15 lacking the fluorophore): 11 fold | EC50 [6]: 2.5 ± 0.66 µM
Molecule: (N^4-(3-(AlexaFluor-NH-(CH2)6-triazole-(CH2)2-C≡C)-benzyloxy))-CDP [Compound 16]
Specific labeling of control 1321N1 cells [8]: no specific labeling | Fluorescence of cells not expressing a P2YR [10]: no increase in fluorescence | Cell-associated fluorescence, localization ([3]; 2 μM, 60 min incubation at 37 °C, confocal microscopy): receptor-dependent and mainly intracellular

Blockade of cell labeling by 100 μM UDP ([2]; 100 nM to 1 μM): could not be blocked
Molecule: N^4-(3-(Cy5-NH-(CH2)6-triazole-(CH2)2-C≡C)-benzyloxy)-CDP [Compound 17]
Dependence of 1321N1 cell labeling on P2Y6R expression ([2]; 100 nM to 1 μM): independent of the expression of the P2Y6R
